≈ marks a conversion by molar mass, not a printed value.
Assays:
Format in all cases: functional
[1] = test system: Pichia kudriavzevii; experiment: Antifungal activity against Candida krusei ATCC 6258 by NCCLS M27-A2 method
How it was run: (§1)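 Broth dilution per NCCLS M27-A2, with azoles serially diluted in high-resolution antifungal assay medium over 0.125–128, 0.03–64 or 0.06–128 μg/ml depending on the drug. MIC endpoints were read spectrophotometrically at 540 nm. Values are reported per species or source group as median and range.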

[2] = test system: Candida albicans; experiment: Antifungal activity against Candida albicans isolates by NCCLS M27-A2 method; how it was run: as §1
[3] = test system: Saccharomycopsis; experiment: Antifungal activity against Saccharomycopsis guttulata isolates from feeding stuff by NCCLS M27-A2 method; how it was run: as §1
[4] = test system: Candida parapsilosis; experiment: Antifungal activity against Candida parapsilosis ATCC 22013 by NCCLS M27-A2 method; settings: Lodderomyces parapsilosis
[5] = test system: Candida albicans; experiment: Antifungal activity against Candida albicans isolates from HIV infected patient before fluconazole therapy by NCCLS M27-A2 method; how it was run: as §1
[6] = test system: Saccharomyces cerevisiae; experiment: Antifungal activity against sSaccharomyces cerevisiae isolates from grapes by NCCLS M27-A2 method; how it was run: as §1
[7] = test system: Candida albicans; experiment: Antifungal activity against Candida albicans isolates from HIV infected patient during fluconazole therapy by NCCLS M27-A2 method; how it was run: as §1
[8] = test system: Candida albicans; experiment: Antifungal activity against Candida albicans isolates from animals by NCCLS M27-A2 method; how it was run: as §1
[9] = test system: Hanseniaspora uvarum; experiment: Antifungal activity against sKloeckera apiculata isolates from grapes by NCCLS M27-A2 method; how it was run: as §1
[10] = test system: Rhodotorula; experiment: Antifungal activity against Rhodotorula sp. isolates from grapes by NCCLS M27-A2 method; how it was run: as §1
[11] = test system: Starmerella stellata; experiment: Antifungal activity against sCandida stellata isolates from grapes by NCCLS M27-A2 method; how it was run: as §1
[12] = test system: Cryptococcus neoformans; experiment: Antifungal activity against Cryptococcus neoformans ATCC 90112 by NCCLS M27-A2 method
[13] = test system: Pichia fermentans; experiment: Antifungal activity against Candida lambica isolates from grapes by NCCLS M27-A2 method; how it was run: as §1
[14] = test system: Diutina rugosa; experiment: Antifungal activity against Candida rugosa isolates from feeding stuff by NCCLS M27-A2 method; how it was run: as §1
[15] = test system: Pichia kudriavzevii; experiment: Antifungal activity against Candida krusei isolates from grapes and feeding stuffs by NCCLS M27-A2 method; how it was run: as §1
[16] = test system: Wickerhamomyces anomalus; experiment: Antifungal activity against Pichia anomala isolates from grapes by NCCLS M27-A2 method; settings: Hansenula anomala; how it was run: as §1
[17] = test system: Nakaseomyces glabratus; experiment: Antifungal activity against Candida glabrata isolates from feeding stuffs by NCCLS M27-A2 method; how it was run: as §1
[18] = test system: Pichia norvegensis; experiment: Antifungal activity against Candida norvegensis isolates from grapes by NCCLS M27-A2 method; how it was run: as §1
[19] = test system: Nakaseomyces glabratus; experiment: Antifungal activity against Candida glabrata ATCC 90030 by NCCLS M27-A2 method; how it was run: as §1

Row | Compound | MIC50 [1] [µg/mL] | MIC50 [2] [µg/mL] | MIC50 [3] [µg/mL] | MIC50 [4] [µg/mL] | MIC50 [5] [µg/mL] | MIC50 [6] [µg/mL] | MIC50 [7] [µg/mL] | MIC50 [8] [µg/mL] | MIC50 [9] [µg/mL] | MIC50 [10] [µg/mL] | MIC50 [11] [µg/mL] | MIC50 [12] [µg/mL] | MIC50 [13] [µg/mL] | MIC50 [14] [µg/mL] | MIC50 [15] [µg/mL] | MIC50 [16] [µg/mL] | MIC50 [17] [µg/mL] | MIC50 [18] [µg/mL] | MIC50 [19] [µg/mL]
1 | OC(Cn1cncn1)(Cn1cncn1)c1ccc(F)cc1F [FLUCONAZOLE] | 64 (≈ 209 µM) | 0.12 (≈ 0.392 µM) | 1 (≈ 3.27 µM) | 2 (≈ 6.53 µM) | 2.25 (≈ 7.35 µM) | 8 (≈ 26.1 µM) | 128 (≈ 418 µM) | 0.25 (≈ 0.816 µM) | 0.5 (≈ 1.63 µM) | 16 (≈ 52.2 µM) | 64 (≈ 209 µM) | 8 (≈ 26.1 µM) | 128 (≈ 418 µM) | 1 (≈ 3.27 µM) | 64 (≈ 209 µM) | 2 (≈ 6.53 µM) | 32 (≈ 104 µM) | 128 (≈ 418 µM) | 
2 | O=c1c2cc(F)ccc2nc(-n2cncn2)n1-c1ccc(Cl)cc1Cl [FLUQUINCONAZOLE] | 128 (≈ 340 µM) | 0.5 (≈ 1.33 µM) | 64 (≈ 170 µM) | 2 (≈ 5.32 µM) | 0.375 (≈ 0.997 µM) | 0.25 (≈ 0.665 µM) | 64 (≈ 170 µM) | 0.5 (≈ 1.33 µM) | 0.12 (≈ 0.319 µM) | 0.5 (≈ 1.33 µM) | 64 (≈ 170 µM) | 0.12 (≈ 0.319 µM) | 64 (≈ 170 µM) | 0.12 (≈ 0.319 µM) | 128 (≈ 340 µM) | 4 (≈ 10.6 µM) | 1 (≈ 2.66 µM) | 64 (≈ 170 µM) | 32 (≈ 85.1 µM)
3 | CCC(C)n1ncn(-c2ccc(N3CCN(c4ccc(OCC5COC(Cn6cncn6)(c6ccc(Cl)cc6Cl)O5)cc4)CC3)cc2)c1=O (stereo unspecified) [ITRACONAZOLE] | 0.5 (≈ 0.709 µM) | 0.06 (≈ 0.085 µM) | 0.5 (≈ 0.709 µM) | 0.25 (≈ 0.354 µM) | 0.06 (≈ 0.085 µM) | 2 (≈ 2.83 µM) | 0.75 (≈ 1.06 µM) | 0.12 (≈ 0.17 µM) | 0.25 (≈ 0.354 µM) | 0.06 (≈ 0.085 µM) | 2 (≈ 2.83 µM) | 0.5 (≈ 0.709 µM) | 2 (≈ 2.83 µM) | 0.06 (≈ 0.085 µM) | 1 (≈ 1.42 µM) | 0.5 (≈ 0.709 µM) | 1 (≈ 1.42 µM) | 1 (≈ 1.42 µM) | 4 (≈ 5.67 µM)
4 | CC(=O)N1CCN(c2ccc(OCC3COC(Cn4ccnc4)(c4ccc(Cl)cc4Cl)O3)cc2)CC1 (stereo unspecified) [KETOCONAZOLE] | 2 (≈ 3.76 µM) | 0.03 (≈ 0.0565 µM) | 2 (≈ 3.76 µM) | 0.12 (≈ 0.226 µM) | 0.25 (≈ 0.47 µM) | 2 (≈ 3.76 µM) | 2 (≈ 3.76 µM) | 0.5 (≈ 0.941 µM) | 0.25 (≈ 0.47 µM) | 0.5 (≈ 0.941 µM) | 8 (≈ 15.1 µM) | 2 (≈ 3.76 µM) | 4 (≈ 7.53 µM) | 0.25 (≈ 0.47 µM) | 8 (≈ 15.1 µM) | 1 (≈ 1.88 µM) | 4 (≈ 7.53 µM) | 2 (≈ 3.76 µM) | 8 (≈ 15.1 µM)
5 | CCCC(Cn1cncn1)c1ccc(Cl)cc1Cl (stereo unspecified) [PENCONAZOLE] | 64 (≈ 225 µM) | 2 (≈ 7.04 µM) | 8 (≈ 28.2 µM) | 8 (≈ 28.2 µM) | 0.25 (≈ 0.88 µM) | 2 (≈ 7.04 µM) | 12 (≈ 42.2 µM) | 2 (≈ 7.04 µM) | 0.5 (≈ 1.76 µM) | 16 (≈ 56.3 µM) | 96 (≈ 338 µM) | 4 (≈ 14.1 µM) | 64 (≈ 225 µM) | 1 (≈ 3.52 µM) | 128 (≈ 450 µM) | 8 (≈ 28.2 µM) | 4 (≈ 14.1 µM) | 64 (≈ 225 µM) | 4 (≈ 14.1 µM)
6 | CC(C)(C)C(O)(CCc1ccc(Cl)cc1)Cn1cncn1 (stereo unspecified) [TEBUCONAZOLE] | 32 (≈ 104 µM) | 0.06 (≈ 0.195 µM) | 4 (≈ 13 µM) | 1 (≈ 3.25 µM) | 0.75 (≈ 2.44 µM) | 1 (≈ 3.25 µM) | 24 (≈ 78 µM) | 0.185 (≈ 0.601 µM) | 0.06 (≈ 0.195 µM) | 1 (≈ 3.25 µM) | 64 (≈ 208 µM) | 4 (≈ 13 µM) | 16 (≈ 52 µM) | 0.06 (≈ 0.195 µM) | 64 (≈ 208 µM) | 4 (≈ 13 µM) | 2 (≈ 6.5 µM) | 4 (≈ 13 µM) | 8 (≈ 26 µM)
7 | CC(C)(C)C(O)C(Oc1ccc(Cl)cc1)n1cncn1 (stereo unspecified) [TRIADIMENOL] | 32 (≈ 108 µM) | 2 (≈ 6.76 µM) | 16 (≈ 54.1 µM) | 16 (≈ 54.1 µM) | 2 (≈ 6.76 µM) | 8 (≈ 27 µM) | 64 (≈ 216 µM) | 1.5 (≈ 5.07 µM) | 0.25 (≈ 0.845 µM) | 64 (≈ 216 µM) | 128 (≈ 433 µM) | 4 (≈ 13.5 µM) | 128 (≈ 433 µM) | 1 (≈ 3.38 µM) | 64 (≈ 216 µM) | 16 (≈ 54.1 µM) | 8 (≈ 27 µM) | 64 (≈ 216 µM) | 8 (≈ 27 µM)
8 | C[C@@H](c1ncncc1F)[C@](O)(Cn1cncn1)c1ccc(F)cc1F [VORICONAZOLE] | 1 (≈ 2.86 µM) | 0.03 (≈ 0.0859 µM) | 0.12 (≈ 0.344 µM) | 0.06 (≈ 0.172 µM) | 0.03 (≈ 0.0859 µM) | 0.5 (≈ 1.43 µM) | 1.5 (≈ 4.29 µM) | 0.03 (≈ 0.0859 µM) | 0.03 (≈ 0.0859 µM) | 0.06 (≈ 0.172 µM) | 1 (≈ 2.86 µM) | 0.25 (≈ 0.716 µM) | 2 (≈ 5.73 µM) | 0.03 (≈ 0.0859 µM) | 1 (≈ 2.86 µM) | 0.25 (≈ 0.716 µM) | 0.25 (≈ 0.716 µM) | 2 (≈ 5.73 µM) | 2 (≈ 5.73 µM)

Source: ChEMBL document CHEMBL1155174, “Cross-resistance to medical and agricultural azole drugs in yeasts from the oropharynx of human immunodeficiency virus patients and from environmental Bavarian vine grapes” (2007)
